# What was measured:
# [1] = Dissociation constant, pKa of the compound by dip probe absorption spectroscopy; format: physicochemical
# Cytochrome P450 2C9 = Cytochrome P450 2C9 (Homo sapiens, UniProt P11712); experiment: Inhibition of CYP2C9 in human liver microsomes using diclofenac as substrate preincubated with compound followed by NADPH addition by LC-MS/MS analysis; format: ADME, Microsome
# Cytochrome P450 2C8 = molecular target: T1, Cytochrome P450 2C8 (Homo sapiens, UniProt P10632); experiment: Inhibition of CYP2C8 in human liver microsomes using amodiaquine as substrate preincubated with compound followed by NADPH addition by LC-MS/MS analysis; format: ADME, Microsome
# T1 sequence (P10632 whole entry): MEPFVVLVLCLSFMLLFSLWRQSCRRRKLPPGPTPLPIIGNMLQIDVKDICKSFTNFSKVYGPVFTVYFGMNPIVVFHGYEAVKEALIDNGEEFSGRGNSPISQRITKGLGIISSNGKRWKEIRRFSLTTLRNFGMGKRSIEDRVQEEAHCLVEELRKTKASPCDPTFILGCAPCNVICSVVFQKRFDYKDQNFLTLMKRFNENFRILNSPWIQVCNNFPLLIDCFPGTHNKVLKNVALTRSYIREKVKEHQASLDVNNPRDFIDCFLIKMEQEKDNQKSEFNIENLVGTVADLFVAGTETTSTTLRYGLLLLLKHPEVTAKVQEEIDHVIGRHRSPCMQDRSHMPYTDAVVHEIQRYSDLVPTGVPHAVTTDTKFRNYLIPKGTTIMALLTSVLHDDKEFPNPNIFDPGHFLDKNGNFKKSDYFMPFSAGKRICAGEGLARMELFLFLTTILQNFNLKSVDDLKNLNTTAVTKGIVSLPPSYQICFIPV
# Cytochrome P450 3A4 = Cytochrome P450 3A4 (Homo sapiens, UniProt P08684); experiment: Inhibition of CYP3A4 in human liver microsomes using midazolam as substrate preincubated with compound followed by NADPH addition by LC-MS/MS analysis; format: ADME, Microsome
# Cytochrome P450 2D6 = Cytochrome P450 2D6 (Homo sapiens, UniProt P10635); experiment: Inhibition of CYP2D6 in human liver microsomes using dextromethorphan as substrate preincubated with compound followed by NADPH addition by LC-MS/MS analysis; format: ADME, Microsome
# Cytochrome P450 2C19 = Cytochrome P450 2C19 (Homo sapiens, UniProt P33261); experiment: Inhibition of CYP2C19 in human liver microsomes using mephenytoin as substrate preincubated with compound followed by NADPH addition by LC-MS/MS analysis; format: ADME, Microsome
# [2] = Octanol-water partition coefficient, logD of the compound at pH 11 by HPLC analysis; format: physicochemical; conditions: read-out: logD
# [3] = Aqueous solubility of the compound at pH 4.5 incubated for 24 hrs under shaking condition by LC-UV analysis; format: physicochemical; conditions: aqueous medium
# Outline: (§1)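 The highest concentration tested was 250 μM, so results are capped at that level. Values are reported in µg/ml.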
# [4] = Aqueous solubility of the compound at pH 2.2 incubated for 24 hrs under shaking condition by LC-UV analysis; format: physicochemical; conditions: aqueous medium; outline: as §1
# [5] = Octanol-water partition coefficient, logD of the compound at pH 2 by HPLC analysis; format: physicochemical
# [6] = Aqueous solubility of the compound at pH 6.8 incubated for 24 hrs under shaking condition by LC-UV analysis; format: physicochemical; conditions: aqueous medium; outline: as §1
# [7] = Lipophilicity, logP of the compound; format: physicochemical; conditions: octanol/water
# [8] = Permeability of the compound at pH 7.4 by PAMPA assay; format: ADME; conditions: read-out: permeability
# [9] = Metabolic stability in human liver microsomes assessed as hepatic blood flow at 1 uM preincubated with compound followed by NADPH addition by LC-MS/MS analysis; format: ADME, Microsome; conditions: read-out: QH
# [10] = Stability of the compound at pH 7.4 assessed as half life measured after 24 hrs in presence of GSH by HPLC analysis; format: physicochemical; conditions: solution with GSH
# [11] = Photostability of the compound assessed as compound degradation administered as aqueous solution irradiated with UV and measured after 24 hrs by HPLC analysis
# [12] = Cytotoxicity against human HepG2 cells assessed as cell growth inhibition incubated for 24 hrs by MTT assay; format: toxicity, cell-based
# Outline: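 HepG2 human hepatoma cells were exposed to compound at concentrations up to 400 µM and viability was read by MTT. The result is given in µM.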
# Chain of Cytochrome P450 2C9 (P11712 whole entry): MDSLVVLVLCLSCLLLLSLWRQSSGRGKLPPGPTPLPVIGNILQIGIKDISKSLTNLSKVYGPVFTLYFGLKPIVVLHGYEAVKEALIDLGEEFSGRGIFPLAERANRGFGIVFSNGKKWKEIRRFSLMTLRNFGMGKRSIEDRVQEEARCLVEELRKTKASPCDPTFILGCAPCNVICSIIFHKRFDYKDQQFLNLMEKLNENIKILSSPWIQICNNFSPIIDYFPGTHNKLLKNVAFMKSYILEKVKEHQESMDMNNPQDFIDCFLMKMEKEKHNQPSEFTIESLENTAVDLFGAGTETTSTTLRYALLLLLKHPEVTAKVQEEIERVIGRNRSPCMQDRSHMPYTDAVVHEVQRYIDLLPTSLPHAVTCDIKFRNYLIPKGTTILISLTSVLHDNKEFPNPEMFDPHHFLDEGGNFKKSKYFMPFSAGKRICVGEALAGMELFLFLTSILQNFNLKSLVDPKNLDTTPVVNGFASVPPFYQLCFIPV
# Chain of Cytochrome P450 3A4 (P08684 whole entry): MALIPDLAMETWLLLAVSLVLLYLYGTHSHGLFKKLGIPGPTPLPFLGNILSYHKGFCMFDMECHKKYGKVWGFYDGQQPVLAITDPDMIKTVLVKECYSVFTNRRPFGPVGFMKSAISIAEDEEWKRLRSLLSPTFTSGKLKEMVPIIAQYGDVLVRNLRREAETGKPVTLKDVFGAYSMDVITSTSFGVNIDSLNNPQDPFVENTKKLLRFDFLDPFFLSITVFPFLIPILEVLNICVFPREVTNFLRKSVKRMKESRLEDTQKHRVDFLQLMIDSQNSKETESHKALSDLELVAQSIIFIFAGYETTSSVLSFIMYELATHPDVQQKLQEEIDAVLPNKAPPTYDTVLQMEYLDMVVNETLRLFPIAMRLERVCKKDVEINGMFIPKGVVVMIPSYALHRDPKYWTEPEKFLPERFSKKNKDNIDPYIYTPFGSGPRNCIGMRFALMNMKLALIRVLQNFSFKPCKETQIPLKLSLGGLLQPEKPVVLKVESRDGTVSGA
# Chain of Cytochrome P450 2C19 (P33261 whole entry): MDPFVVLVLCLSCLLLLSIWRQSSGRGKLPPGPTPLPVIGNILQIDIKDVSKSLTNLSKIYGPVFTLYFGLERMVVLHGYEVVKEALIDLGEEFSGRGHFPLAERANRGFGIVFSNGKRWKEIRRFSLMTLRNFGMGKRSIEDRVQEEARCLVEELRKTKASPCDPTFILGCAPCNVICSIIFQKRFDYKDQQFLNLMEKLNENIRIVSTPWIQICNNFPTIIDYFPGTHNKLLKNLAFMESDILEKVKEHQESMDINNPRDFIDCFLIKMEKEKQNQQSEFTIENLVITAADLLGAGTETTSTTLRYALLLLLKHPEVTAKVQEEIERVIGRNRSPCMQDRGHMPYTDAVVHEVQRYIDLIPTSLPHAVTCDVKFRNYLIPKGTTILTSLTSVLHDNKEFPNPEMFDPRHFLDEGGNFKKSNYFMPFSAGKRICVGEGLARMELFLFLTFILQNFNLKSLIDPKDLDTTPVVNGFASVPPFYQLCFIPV
# Chain of Cytochrome P450 2D6 (P10635 whole entry): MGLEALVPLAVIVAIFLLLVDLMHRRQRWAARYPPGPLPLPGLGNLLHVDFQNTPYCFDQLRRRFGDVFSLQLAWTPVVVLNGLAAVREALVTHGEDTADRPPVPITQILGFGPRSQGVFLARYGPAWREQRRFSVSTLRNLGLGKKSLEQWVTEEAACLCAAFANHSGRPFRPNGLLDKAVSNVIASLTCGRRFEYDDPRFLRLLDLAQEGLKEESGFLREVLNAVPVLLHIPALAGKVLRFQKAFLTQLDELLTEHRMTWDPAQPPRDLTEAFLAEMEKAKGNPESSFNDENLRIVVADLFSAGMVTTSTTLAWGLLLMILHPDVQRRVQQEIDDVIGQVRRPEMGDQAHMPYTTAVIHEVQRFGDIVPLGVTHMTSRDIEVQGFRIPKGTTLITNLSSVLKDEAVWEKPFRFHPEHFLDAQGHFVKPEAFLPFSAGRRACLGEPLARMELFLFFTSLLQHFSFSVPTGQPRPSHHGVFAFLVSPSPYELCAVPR
SMILES,pKa [1],IC50 (Cytochrome P450 2C9) [µM],IC50 (Cytochrome P450 2C8) [µM],IC50 (Cytochrome P450 3A4) [µM],IC50 (Cytochrome P450 2D6) [µM],IC50 (Cytochrome P450 2C19) [µM],logD [2],solubility thermodynamic at 24 h [3] [µg/mL],solubility thermodynamic at 24 h [4] [µg/mL],logD ([5]; read-out: logD),solubility thermodynamic at 24 h [6] [µg/mL],logP ([7]; read-out: logP),Papp [8] [×10⁻⁶ cm/s],hepatic extraction ratio at 1 µM [9],half-life [10] [h],logD [5],degraded at 24 h [11] [%],logP [7],EC50 at 24 h [12] [µM]
O=C(O)c1c[nH]c2ccccc12,5.29,,,,,,,,,,,,,,,,,,
O=C(O)c1ccc2ccc(C(=O)c3ccc(C(F)(F)F)cc3)c-2cc1,,> 50,13,> 50,> 50,> 50,,,,,,,,,,,,,
O=C(O)c1ccc2c(C(=O)c3ccccc3)cc(C(=O)c3ccccc3)c-2cc1,,12,1.5,> 50,> 50,> 50,,,,,,,,,,,,,
O=C(NCCc1cnc[nH]1)c1ccc2ccc(C(=O)c3ccccc3)c-2cc1,,,,,,,2.3,57,> 77,1.3,< 1,2.3,0.3,0.41,,,,,
COC(=O)c1ccc2ccc(C(=O)N(C)C)c-2cc1,,,,,,,2.1,50,> 64,2.3,> 64,2.1,7.4,,> 1000,,,,
CN(C)C(=O)c1cccc2ccccc12,,,,,,,1.8,> 50,> 47,,> 43,,8.3,< 0.23,,2.2,< 0.5,1.8,
CN1CCN(C(=O)c2ccc3c(c2)c(C(=O)c2ccccc2)cn3C)CC1,,,,,,,2,76,78,0.7,68,2,1.9,< 0.23,,,,,
NC(=O)C1CCN(C(=O)c2ccc3cccccc2-3)CC1,,> 50,> 50,> 50,> 50,> 50,0.6,> 57,> 71,,> 58,,0.5,< 0.23,,1.2,,0.6,> 400
O=C(NCc1cccnc1)c1ccc2ccc(C(=O)c3ccccc3)c-2cc1,,,,,,,1.4,< 1,70,1.4,< 1,3,2.4,0.46,,,,,
Cn1cc(C(=O)c2ccccc2)c2cc(C(=O)NCCc3cnc[nH]3)ccc21,,,,,,,1.5,107,84,0.9,72,1.5,0.1,0.23,,,,,
Cn1cc(C(=O)c2ccccc2)c2cc(C(=O)NCCc3c[nH]c4ccccc34)ccc21,,,,,,,3.5,< 1,< 1,3.6,< 1,3.5,0.04,0.79,,,,,
COc1cccc(C(=O)c2ccc3ccc(C(=O)O)ccc2-3)c1,,> 50,22,> 50,> 50,> 50,,,,,,,,,,,,,
O=C(NCc1cccnc1)c1ccc2[nH]cc(C(=O)c3ccccc3)c2c1,,,,,,,0.8,1,> 79,0.8,< 1,1.4,0.1,0.56,,,,,
COCC(=O)Nc1cc2cccccc-2c1,,> 50,> 50,> 50,> 50,22,,,,,,,,,,,,,> 400
O=C(NCCc1c[nH]c2ccccc12)c1ccc2ccc(C(=O)c3ccccc3)c-2cc1,,,,,,,4.3,< 1,< 1,4.4,< 1,4.3,0.03,0.69,,,,,
CN(C)C(=O)c1cn(C)c2ccccc12,,,,,,,1.3,> 51,> 51,,> 51,,6.7,0.55,,1.8,< 0.5,1.3,
Cn1cc(C(=O)c2ccccc2)c2cc(C(=O)NCc3cccnc3)ccc21,,,,,,,0.9,3,81,0.9,< 1,2.1,1.7,< 0.23,,,,,
O=C(NCCc1cnc[nH]1)C1=CC2C(C(=O)c3ccccc3)=CN=C2C=C1 (stereo not drawn),,,,,,,0.8,78,> 81,0.7,66,0.8,< 0.01,< 0.23,,,,,
CN(C)C(=O)c1c[nH]c2ccccc12,,,,,,,0.4,> 47,> 47,,> 44,,2.2,0.25,,1.1,< 0.5,0.4,
O=C(O)c1ccc2cccccc1-2,5.1,,,,,,,,,,,,,,,,,,
Cn1cc(C(=O)c2ccccc2)c2cc(C(=O)NCCO)ccc21,,,,,,,1.6,66,53,1.6,45,1.3,0.5,< 0.23,,,,,
C=CC(=O)N1C[C@H](Nc2ncnc3[nH]ccc23)CC[C@@H]1C [RITLECITINIB],,,,,,,,,,,,,,,32,,,,

# Source: ChEMBL document CHEMBL5120825, “The azulene scaffold from a medicinal chemist's perspective: Physicochemical and in vitro parameters relevant for drug discovery” (Eur J Med Chem, 2022)
